Results as given in publication PMC3818134 (Clinical cancer research : an official journal of the …, 2013).

Columns and labels:
[1] = test system: stable p110α KD and control (CONSH) cell lines (RH30, RMS-1, RD, RMS-YM); assay: MTS growth inhibition in paired CONSH and stable p110α KD lines; assay type: cell-based, human; settings: MTS growth inhibition curves, 72hr exposure
Method in brief: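 Lines were transduced with lentiviral PIK3CA or control shRNA at MOI 10 with polybrene (4μg/ml). Puromycin selection (2.5μg/ml) ran from day 2, and stable lines were derived over about 4 weeks. Cells were grown in DMEM with 10% FBS at 37°C, 5% CO2. MTS growth inhibition curves were run after 72hr continuous exposure to the test compound, diluted from 10mM stock.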

p110α = assay: PI3K isoform inhibition profile, p110α versus other isoforms; assay type: biochemical; settings: Suppl Fig S4A
RD cells = assay: GI50; assay type: cell-based, human; settings: RD cells with NRAS mutation
Method in brief: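 RD cells in DMEM with 10% FBS at 37°C, 5% CO2. Compounds prepared as 10mM stocks, then diluted in medium. MTS read-out after 72hr continuous exposure; GI₅₀ = concentration giving 50% inhibition of proliferation. Isobologram: GI₅₀ of each single agent, plus GI₅₀ of one agent at several fixed sub-GI₅₀ concentrations of the other. These are plotted on the axes, with a diagonal line as theoretical additivity.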

pERK1/2 in RD cells = assay: Western immunoblot biomarker time course in RD cells; assay type: cell-based, human; settings: 0.5× and 1.0× GI50 concentrations, 48hr time course
Method in brief: (§1)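 RD cells (DMEM, 10% FBS, 37°C) were treated with single agents or the combination at 0.5× and 1.0× GI₅₀ concentrations and sampled at time points up to 48h. Lysates (10μg) were run on Bis-Tris/Tris-Acetate gels and transferred to PVDF. Primary antibody 1:1,000 overnight at 4°C; HRP secondary 1:10,000 for 2h at room temperature; ECL Plus detection. PhosphorImager quantitation; treated/control levels expressed as % of time 0.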

pSer473AKT in RD cells = assay: Western immunoblot biomarker time course in RD cells; assay type: cell-based, human; settings: 0.5× and 1.0× GI50 concentrations, 48hr time course
Method in brief: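 RD cells (DMEM, 10% FBS, 37°C, 5% CO2) treated with test compounds singly or combined; protein extracted at time points over 48 hr. Lysates BCA-quantified, 10 μg on Bis-Tris or Tris-Acetate gels, PVDF transfer, primary 1:1,000 overnight 4°C, HRP secondary 1:10,000 2 h RT, ECL Plus, phosphorimager quantitation. Control and treated loaded side by side; treated/control phospho-levels given as % of time 0.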

[2] = Plasma and tumor pharmacokinetics; assay type: in vivo, mice; settings: for plasma level 16hrs following treatment: 10mg/kg p.o., mice bearing RD xenografts; for plasma concentrations when administered alone: AZD8055 compared with NVP-BEZ235
Method in brief: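 Female 6-8 week athymic nude (Ncr) mice carried subcutaneous RD xenografts (5 × 10⁶ cells, 25% matrigel). Oral dosing at 0.1mL/10g: MEK inhibitor 10mg/kg in 10% DMSO water; TORC1/2 inhibitor 10 or 20mg/kg in acidified water; PI3K/mTOR inhibitor 25mg/kg in 10% NMP/90% PEG300. Given alone or combined. Plasma and tumors were sampled at various times (n=3), or 3hrs after the final daily dose (19-22 days). Analysed by LC-MS/MS with MRM.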

MEK1/2 = settings: read-out: IC50 concentration for MEK1/2; cited from earlier work
p110β = assay: PI3K isoform inhibition profile, p110β versus p110α; assay type: biochemical; settings: Suppl Fig S4A
mTor = settings: cited from earlier work
pS6 in RD cells = assay: Western immunoblot biomarker time course in RD cells; assay type: cell-based, human; settings: 0.5× and 1.0× GI50 concentrations, 48hr time course
Method in brief: as §1

[3] = test system: pERK in RD xenograft tumors; assay: Tumor PD biomarker, MSD immunoassay; assay type: in vivo, mice; settings: RD xenografts, end of therapeutic study
Method in brief: (§2)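 Female 6-8-week athymic nude (Ncr) mice bore subcutaneous flank RD xenografts (5 × 10⁶ cells in 25% matrigel). Once tumors reached ≈5 mm (n=6/group), mice received daily oral dosing for 19-22 days, alone or combined, with vehicle controls: MEK inhibitor 10mg/kg (10% DMSO water), TORC1/2 inhibitor 10 or 20mg/kg (acidified water), PI3K/mTOR inhibitor 25mg/kg (10% NMP/90% PEG300). Tumors were excised and snap-frozen at termination. MSD electrochemiluminescence gave phospho/total ratios in 10μg lysate.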

[4] = test system: pAKT (Ser473) in RD xenograft tumors; assay: Tumor PD biomarker, MSD immunoassay; assay type: in vivo, mice; settings: RD xenografts, end of therapeutic study
Method in brief: as §2

[5] = test system: pS6 in RD xenograft tumors; assay: Tumor PD biomarker, MSD immunoassay; assay type: in vivo, mice; settings: RD xenografts, end of therapeutic study
Method in brief: as §2

PI3K/mTORC1/2 = settings: cited from earlier work
[6] = 10mg/kg p.o. each, versus alone

SMILES	plasma concentration range in combination with AZD6244 versus alone ([2]; 3hrs following the final dose)	plasma concentrations when administered alone ([2]; 3hrs following the final dose)	sensitivity of stable p110α KD lines compared with CONSH counterparts [1]	single-agent sensitivity of RD cells (RD cells)	pERK levels (pERK1/2 in RD cells)	plasma level 16hrs following treatment [2]	change of tumor AKT phosphorylation [4]	change of tumor S6 phosphorylation [5]	other results
Nc1cc(C(F)(F)F)c(-c2cc(N3CCOCC3)nc(N3CCOCC3)n2)cn1 [BMK120]			No differences in sensitivity						selectivity for p110α versus the other isoforms (p110α): modestly selective for p110α versus the other isoforms
Cn1cnc2c(F)c(Nc3ccc(Br)cc3Cl)c(C(=O)NOCCO)cc21 [AZD6244]			only the RMS-1 KD line (lacking both p110α and p110δ) exhibited significantly enhanced sensitivity	relatively resistant	ablated pERK levels at all time points and both concentrations	close to, or below, the limit of detection			pSer473AKT levels (pSer473AKT in RD cells): increased p^Ser473AKT levels; elimination phase in combination with AZD8055 [2, 6]: extended; peak plasma concentrations in combination with AZD8055 [2, 6]: reduced; plasma AZD6244 concentrations in combination with NVP-BEZ235 ([2]; 3hrs following the final dose): reduced plasma concentrations of AZD6244 to a similar extent as AZD8055; IC50 (MEK1/2): 14 nM
Cc1cc(C(C)Nc2ccccc2)c2nc(N3CCOCC3)cc(=O)n2c1 (stereo not drawn) [TGX221]			only the RMS-1 stable KD cell line, with minimal p110α and δ expression, showed increased sensitivity						selectivity for p110β versus p110α (p110β): 78 fold
FC(F)c1nc2ccccc2n1-c1nc(N2CCOCC2)nc(N2CCOCC2)n1 [ZSTK474]			increased sensitivity						IC50 (mTor; read-out: IC50 against mTor): 377 nM

More lines, main results first:

plasma concentration range in combination with AZD6244 versus alone ([2]; 3hrs following the final dose)	plasma concentrations when administered alone ([2]; 3hrs following the final dose)	SMILES	sensitivity of stable p110α KD lines compared with CONSH counterparts [1]	single-agent sensitivity of RD cells (RD cells)	pERK levels (pERK1/2 in RD cells)	plasma level 16hrs following treatment [2]	change of tumor AKT phosphorylation [4]	change of tumor S6 phosphorylation [5]	other results
increased	in the same range	COc1ccc(-c2ccc3c(N4CCOC[C@@H]4C)nc(N4CCOC[C@@H]4C)nc3n2)cc1CO [AZD8055]	more sensitive to mTOR inhibition than their CONSH counterparts	relatively resistant	increased pERK levels	close to, or below, the limit of detection	equally efficient in reducing AKT and S6 phosphorylation	equally efficient in reducing AKT and S6 phosphorylation	pS6 levels / inhibition of S6 phosphorylation (pS6 in RD cells): concentration dependent; change of tumor pERK levels [3]: increased pERK levels to a greater extent than NVP-BEZ235; plasma and tumor levels in combination with AZD6244 [2, 6]: higher
increased	in the same range	Cn1c(=O)n(-c2ccc(C(C)(C)C#N)cc2)c2c3cc(-c4cnc5ccccc5c4)ccc3ncc21 [NVP-BEZ235]	more sensitive to mTOR inhibition than their CONSH counterparts				equally efficient in reducing AKT and S6 phosphorylation	equally efficient in reducing AKT and S6 phosphorylation	concentrations at which it predominantly inhibits mTOR (mTor): less than 100 nM; concentrations at which it is a dual PI3K/mTORC1/2 inhibitor (PI3K/mTORC1/2): above 500 nM
